# Measurements taken from publication PMC3528973 (Bioorganic & medicinal chemistry letters, 2011).
# Read-outs that look alike come from different tables or passages of the source.
# Assays:
# [1] = test system: BJeLR (expressing HRAS^G12V); conditions: for increase in activity compared to 2a: BJeLR
# [2] = test system: BJeLR (expressing HRAS^G12V); test: cells; conditions: read-out: IC50 BJeLR
# [3] = test system: BJeH-LT (isogenic to BJeLR without HRAS^G12V); test: Cell viability counterscreen in isogenic BJeH-LT cells; type: cell-based; conditions: read-out: IC50 BJeH-LT
# Method in brief: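 IC50 measured in BJeH-LT cells, the isogenic partner of BJeLR lacking mutant HRAS; each reported value is the mean of experiments run in triplicate.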
# [4] = test system: BJeLR (expressing HRAS^G12V); conditions: cited from earlier work
# [5] = test system: DRD (expressing HRAS^G12V with alternative oncogenic constructs); test: Cell viability in DRD cells; type: cell-based
# [6] = Stability/reactivity toward glutathione; type: physicochemical
SMILES,activity in the cell assays (in words) [1],IC50 [2],IC50 [3],further results
COc1ccc(N(C(=O)CCl)C(C(=O)NCS(=O)(=O)c2ccc(C)cc2)c2cccs2)cc1Cl (stereo not shown) [Compound 1q],,,,solubility (Aqueous solubility): 16 µM
COc1ccccc1N1CCN(C(=O)c2noc(C)c2[N+](=O)[O-])CC1 [Compound 2q],inactive,> 20 µg/mL,> 20 µg/mL,
O=C(c1cc([N+](=O)[O-])ccn1)N1CCN(C(c2ccccc2)c2ccccc2)CC1 [Compound 2k],weak inhibitor,,,
Cc1onc(C(=O)NCc2ccc(F)cc2)c1[N+](=O)[O-] [Compound 2o],inactive,> 20 µg/mL,> 20 µg/mL,
Cn1cc([N+](=O)[O-])c(C(=O)N2CCN(C(c3ccccc3)c3ccccc3)CC2)n1 [Compound 2i],,> 20 µg/mL,> 20 µg/mL,
CCC(=O)N1CCN(C(=O)c2noc(C)c2[N+](=O)[O-])CC1 [Compound 2p],inactive,> 20 µg/mL,> 20 µg/mL,
Cn1ncc([N+](=O)[O-])c1C(=O)N1CCN(C(c2ccccc2)c2ccccc2)CC1 [Compound 2j],,> 20 µg/mL,> 20 µg/mL,
Cc1onc(C(=O)N2CCOCC2)c1[N+](=O)[O-] [Compound 2n],inactive,> 20 µg/mL,> 20 µg/mL,
COC(=O)c1ccc(C2c3[nH]c4ccccc4c3C[C@@H](C(=O)OC)N2C(=O)CCl)cc1 (stereo partly shown) [RSL3],,,,"selectivity vs BJeH-LT ([4]; BJeLR vs BJeH-LT): approximately 8 fold; IC50 ([4]; read-out: IC50 in BJeLR, BJeLR): 100 nM"
Cc1onc(C(=O)N2CCN(C(c3ccccn3)c3ccccn3)CC2)c1[N+](=O)[O-] [Compound 2u],inactive,> 20 µg/mL,> 20 µg/mL,
Cc1ccc(C(=O)N2CCN(C(c3ccccc3)c3ccccc3)CC2)c([N+](=O)[O-])c1 [Compound 2l],inactive,> 20 µg/mL,> 20 µg/mL,
Cc1onc(C(=O)N2CCN(Cc3ccccc3)CC2)c1[N+](=O)[O-] [Compound 2r],eliminate activity,> 20 µg/mL,> 20 µg/mL,
O=C(c1n[nH]cc1[N+](=O)[O-])N1CCN(C(c2ccccc2)c2ccccc2)CC1 [Compound 2h],,> 20 µg/mL,> 20 µg/mL,
Cc1onc(C(=O)NCCNC(c2ccccc2)c2ccccc2)c1[N+](=O)[O-] [Compound 2t],,,> 20 µg/mL,
O=C(c1ccc([N+](=O)[O-])o1)N1CCN(C(c2ccccc2)c2ccccc2)CC1 [Compound 2m],inactive,> 20 µg/mL,,
COc1ccc(N(C(=O)CCl)C(C(=O)NCCc2ccccc2)c2nc(C)cs2)cc1Cl (stereo not shown) [Compound 1k],inactive,,,
Cc1onc(C(=O)N2CCN(C(c3ccc(F)cc3)c3ccc(F)cc3)CC2)c1[N+](=O)[O-] [Compound 2w],,,,increase in activity compared to 2a [1]: 5 fold
Cc1onc(C(=O)N2CCN(C(c3ccc(Cl)cc3)c3ccc(Cl)cc3)CC2)c1[N+](=O)[O-] [Compound 2y],,,,selectivity for the DRD vs the BJeH cell line ([5]; DRD (HRAS^G12V) vs BJeH (non expressing HRAS^G12V)): 6 fold; increase in activity compared to the hit compound 2a ([5]; DRD cell line): 16 fold; increase in activity compared to 2a [1]: 14 fold
COc1ccc(N(C(=O)CCl)C(C(=O)NCCc2ccccc2)c2cccs2)cc1Cl (stereo not shown) [Compound 1a],,,,"solubility (Aqueous solubility): < 1 µM; GSH adduct observed ([6]; 48 hours incubation in PBS/DMSO (1/2) at room temperature, GSH 5 mM): 20%; time in which formation of the GSH adduct was observed ([6]; base (triethylamine) added): 1 h"
COc1ccc(N(C(=O)CCl)C(C(=O)NCn2nnc3ccccc32)c2cccs2)cc1Cl (stereo not shown) [Compound 1r],,,,aqueous solubility (in words) (Aqueous solubility; compared to 1a): did not improve solubility
Cc1onc(C(=O)N2CCN(C(c3ccncc3)c3ccncc3)CC2)c1[N+](=O)[O-] [Compound 2v],inactive,> 20 µg/mL,> 20 µg/mL,
